RAM network inh: inhibitors of the yeast RAM network, primary screen, dse1pr::URA3 reporter, 5-FOA selection; S. cerevisiae dse1pr::URA3 reporter, 5-FOA growth OD615, 2 d; analog-sensitive cbk1-as2 kinase mutant strain; inhibition, % at 50 µM; 190,000 tested, 1.8% active; AID 868, 2007;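 active = inhibition above a set limit, 3 SD over mean compound inhibition, cut at about 8.4% in these data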;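 also: inhibition rescues growth on 5-FOA so higher OD means more RAM inhibition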
BB579 growth dn: growth inhibitors of yeast BB579 in restrictive medium, primary screen, yeast lifespan-shortening project, S. cerevisiae. OD615, 48 h. AID 804, 2007. inhibition, % at 10 µM. 140,000 tested, 0.51% active;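 active = inhibition above a set limit, 3 SD over the mean compound inhibition, cut at about 44% in these data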
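System: DeaD yeast strain BB579; buffer or medium: CSMM-D dextrose restrictive medium; technique: OD at 615 nm; schedule: 4 h cell preincubation, 48 h compound exposure, 30 °C humidified; doses: single 10 µM dose; controls: amphotericin B 10 µg/mL, positive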
Yeast life ext: compounds extending yeast replicative lifespan, primary screen, S. cerevisiae, OD615. S. cerevisiae growth with nicotinamide; deaD strain in restrictive glucose medium. 130,000 tested, 0.68% active. inhibition of the nicotinamide effect, % at 10 µM;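 active = inhibition above a set limit, placed 3 SD over the median of all compounds, cut at about 26% in these data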
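Assay system: engineered S. cerevisiae DeaD replicative-lifespan strain, galactose-grown log-phase cells; Buffer or medium: CSMM-D glucose medium, restrictive; Probe or stimulus: nicotinamide 1.5 mM; Compound: single dose 10 µM compound, 0.25% DMSO; Schedule: 4 h preincubation then 48 h treatment at 30 °C; Technique: OD615 measurement.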
Numbers stand for hits; n = inactive; x = no result given. Rows were chosen to be rich in hits. Some 2.6% of all compounds tested hit in one or more screens of this group.

SMILES	RAM network inh	BB579 growth dn	Yeast life ext
O=C1N(Cc2cccc(Cl)c2)C[C@@H]2C[C@@H](c3ccc4nonc4c3)N3CCC[C@@]123	n	x	x
COc1ccc(C=O)cc1COc1ccc(F)cc1F	n	n	n
Cc1ccccc1-n1nnnc1SCC(N)=O	n	n	n
CCOC(=O)N1CCN(C(=O)CSCc2ccc(Br)cc2)CC1	n	x	x
O=[N+]([O-])c1ccc(N(c2ccccc2)c2ccccc2)cc1	10.0	n	n
CCCCCCC(=O)Oc1ccc(N2C(=O)CCC2=O)cc1	n	x	x
COC(=O)c1cc(OC)c(OC)cc1NC(=S)Nc1cccc(C(C)=O)c1	n	n	40
CC1=C(C(=O)Nc2ccccc2C)C(c2cccs2)NC(=S)N1 (stereo unspecified)	n	n	n
Cn1c(N)c(C(=O)COC(=O)CC(NC(=O)c2ccccc2Cl)c2ccccc2)c(=O)n(C)c1=O (stereo unspecified)	n	x	x
COc1ccc(CN(C(=O)Cn2nnc(-c3ccc(C)o3)n2)C(C(=O)NCC2CCCO2)c2ccco2)cc1 (stereo unspecified)	9.1	x	x
CN(C)c1ccc(/C=N/OC(=O)Nc2ccccc2Cl)cc1	n	x	x
CCN(CC)c1ccc(/C=C(\C#N)c2nc(-c3cccs3)c(NC(C)=O)s2)cc1	n	n	n
NS(=O)(=O)c1ccc(N2N=C(c3ccccc3)CC2c2ccc(F)cc2)cc1 (stereo unspecified)	n	n	n
CCOC(=O)C1CCN(c2c([N+](=O)[O-])c(C(Cl)Cl)nn2-c2ccccc2)CC1	n	n	n
CCOc1ccc(NC(=O)c2ccccc2NS(=O)(=O)c2ccc(F)cc2)c([N+](=O)[O-])c1	10.1	n	n
O=C1OCCC1Sc1nnc(-c2ccco2)n1-c1ccccc1 (stereo unspecified)	n	x	x
O=C(Cn1c(=O)oc2cc(S(=O)(=O)N3CCc4ccccc43)ccc21)NC1CCCC1	n	n	n
CC1CCC(N2CCN(c3ncccn3)CC2)C1 (stereo unspecified)	n	n	n
Cc1cc(N=Cc2c(O)ccc3cc(Br)ccc23)no1	n	n	n
COc1ccc(N(C(=O)COc2cccc(C)c2)S(=O)(=O)c2ccc(C)cc2)cc1	9.7	n	n
CN(C)CCNC(=O)COc1ccc(Cl)cc1Cl	n	n	n
O=C(Nc1ccc(Cl)cc1)c1csc(-c2ccncc2)n1	n	x	x
O=C(COc1ccc(Cl)cc1Cl)NCCSc1ccc(Cl)cc1	9.0	n	n
CC(=O)NC(=S)NNC(=O)CCc1ccccc1	n	x	x
CCCCOCC1CN(c2ccccc2)C(=O)CS1 (stereo unspecified)	n	n	n
SMILES	RAM network inh	BB579 growth dn	Yeast life ext
CCOc1cc(CNc2ccc3c(c2)CCC3)ccc1OC	n	n	n
O=C(c1ccc([N+](=O)[O-])cc1)n1nc(-c2ccccc2)nc1NCc1ccccc1	n	n	n
CCC(C(=O)O)P(=O)(c1ccc(Cl)cc1)c1ccc(Cl)cc1 (stereo unspecified)	n	x	x
CCOc1ccc(NC(=O)Cn2nnc(C(=O)NCc3ccccc3OC)c2N)cc1	9.9	n	n
CCCN1C(=O)c2cccc3c(N4CCCCC4)ccc(c23)C1=O	n	n	n
Cc1cc(NS(=O)(=O)c2ccc(NC(=S)NC(=O)c3cccnc3)cc2)no1	9.3	x	x
COC(=O)n1c(=O)oc2cc(S(=O)(=O)N3CCOCC3)ccc21	n	n	n
CCCCOC(=O)n1c(=S)oc2cc(Cl)ccc21	n	98	n
COc1cc(C(CC(=O)O)n2cnnn2)ccc1OC(C)C (stereo unspecified)	n	x	x
NC(=O)c1ccsc1NC(=O)CSc1nc2ccccc2c(=O)n1CCCO	8.9	n	n
CC1CCc2sc(C(=O)N/N=C/c3ccc([N+](=O)[O-])cc3)cc2C1 (stereo unspecified)	n	n	n
COc1ccc(C2=NNC(c3cccs3)=Nc3ccc(OC)cc32)cc1	n	n	x
N#Cc1ccc(OCC(=O)NCCc2ccccn2)cc1	n	n	46
CCN1/C(=C2\C(=O)N(C)C(=S)N2C)C=Cc2cc(OC)ccc21	n	n	n
O=C(NC(=S)Nc1nc2ccccc2s1)c1ccco1	8.8	n	n
Cc1c(N/C(=N/S(=O)(=O)c2ccc(Cl)cc2)c2ccccc2)c(=O)n(-c2ccccc2)n1C	n	n	n
CCC(=O)NC(=S)Nc1ccc(NC(=O)c2cc3ccccc3o2)c(OC)c1	n	x	x
CC[n+]1c(/C=C2/C=C(C)CC(C)(C)C2)sc2ccc(OC)cc21	n	n	n
CN(C(=O)CSc1nnc(-c2ccccc2)o1)c1c(N)n(Cc2ccccc2)c(=O)[nH]c1=O	n	x	x
COc1ccc(C(=O)COc2ccc(F)cc2)c(O)c1C	n	x	x
CC(C)c1ccc(C2=C(O)c3ccccc3C(=O)C2=O)cc1	n	n	46
C/C(Cn1nc([N+](=O)[O-])cc1C)=N\NC(=O)COc1c(Cl)cc(Cl)cc1Cl	n	n	n
C=CCN(CC=C)S(=O)(=O)c1ccc2nc(NC(=O)C3CCCO3)sc2c1 (stereo unspecified)	n	n	n
CCN(N=O)[C@@H](Cc1ccccc1)CN(N=O)[C@@H](Cc1ccccc1)CN(C)N=O	n	x	x
CN(O)/C=c1/ccc2c(n1)C(=O)C=CC=2	n	97	n
SMILES	RAM network inh	BB579 growth dn	Yeast life ext
O=C(CCCCCn1c(=S)[nH]c2ccc(N3CCOCC3)cc2c1=O)NCc1cccc(Cl)c1	n	x	x
COc1cccc(N/C(SCc2cccc([N+](=O)[O-])c2)=C(/C#N)C(N)=O)c1	8.5	x	x
CCOC(=O)C1=C(C)NC2=C(C(=O)CC(c3ccc(OC)c(OC)c3)C2)C1c1ccc(C)o1 (stereo unspecified)	n	n	n
Clc1ccc(COc2ccccc2CNCc2cccnc2)cc1	n	n	49
O=c1cc(O)c2c(=O)n(-c3ccccc3)c3c(c2o1)CCCCCC3	n	n	46
O=C(C[n+]1cccc(NC(=O)c2ccccc2)c1)c1ccc(NC(=O)c2ccccc2)cc1	11.3	n	n
NNC(=O)CN1CCN(c2ncc(C(F)(F)F)cc2Cl)CC1	n	x	x
CC(C)CC(=O)NC1(C(F)(F)F)C(=O)N(CC(C)C)C2=C1C(=O)CC(C)(C)C2 (stereo unspecified)	n	n	n
COC(=O)c1ccc(Oc2coc3cc(OCc4ccc([N+](=O)[O-])cc4)ccc3c2=O)cc1	n	n	n
Cc1ccccc1C(=O)Nc1ccc(-c2nc3ccc(C(=O)c4ccccc4)cc3[nH]2)cc1	n	n	n
Cc1ccccc1NC(=O)C(=Cc1ccc(C(=O)O)cc1)C(=O)Nc1ccccc1C	11	x	x
CN(C)C(=O)Cn1c(SCC(=O)NCc2ccc3c(c2)OCO3)nc2ccccc21	n	n	x
O=C(CCSc1ccc(Cl)cc1)c1cccs1	n	n	n
O=[N+]([O-])c1ccc(Nc2nc(NC3CCCCC3)nc(N3CCCC3)n2)cc1	n	x	x
Cc1cc(N=Cc2c(O)ccc3ccccc23)no1	n	n	43
C=CCn1c(SCC(=O)Nc2ccc(C(=O)OC(C)C)cc2)nnc1-c1cccs1	8.7	n	n
CCN1C(=O)CSC1=NC12CC3CC(CC(C3)C1)C2	n	n	n
O=C1NC2(CCCC2)C(=O)N1CCS(=O)(=O)Oc1ccccc1	n	x	x
O=C(Nc1ccccn1)NC12CC3CC(CC(C3)C1)C2	n	n	n
CC(C)(C)C1CCC(=NOC(=O)c2ccc(F)cc2)CC1 (stereo unspecified)	n	x	x
Fc1ccc(CCNC(=S)Nc2ccc(F)c(Cl)c2)cc1	n	x	x

High-throughput results (PubChem BioAssay)
